# Assay outcomes: PubChem, several laboratories
# Sampled rows, rich in hits. Any-hit rate of the full collection: about 2.5%.
# SR-BI uptake up = activators of SR-BI mediated DiI-HDL uptake, primary screen, ldlA[mSR-BI] CHO cells, DiI fluorescence. 3 h; 100 = double the neutral-control signal. activation, % at 12.5 µM. 0.096% of 320,000 active. AID 504775, 2011;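 active = mean replicate activation of at least 60% and every replicate at or above 60%; inconclusive = mean or all-replicate condition met, but not both; inactive = mean below 60% and not all replicates reaching 60%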
#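 material = CHO ldlA[mSR-BI] cells | medium = Ham's F12 with 0.5% BSA, HEPES 25 mM, pH 7.4 | reagent = fluorescent DiI-HDL, 10 µg/mL final | compound dosing = single-point compound dose | incubation = 3 h, 37 °C | measured by = bottom-read fluorescence, 550/595 nm | measure = HDL uptake via cellular fluorescence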
# H9c2 TAG inh = inhibitors of triacylglycerol accumulation, primary screen, cell-based, uHTS, fluorescence, H9c2; H9c2 cells, Nile Red lipid (TAG) fluorescence; cells loaded with 200 µM oleic acid; inhibition, % at 12.5 µM; 0.66% of 230,000 active; AID 651582, 2012;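 active = pattern-corrected inhibition of lipid staining of at least 50% with the nuclear-stain viability signal not falling by more than 50%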
# SMARCA2 activ = SMARCA2 (BRM) function activators, primary screen, cell-based, luminescence, high throughput. 1% of 370,000 active. AID 652017, 2013. MG213 cells, MMTV-luciferase reporter, dexamethasone, overnight. activation, % at 9.1 µM; in the data active = activation above about 7.8%
# Vif inh = HIV Vif self-association inhibitors, primary screen, imaging, HEK293T, single point; HEK293T cells, Vif self-association by quenched fluorescence, 24 h; 0.35% of 340,000 active; AID 602346, 2012; inhibition, % at 7.49 µM; in the data active = inhibition above about 50%, passing the limit was not always enough; inconclusive = no clear call, values can overlap the other calls; inactive = below about 31%
# SR-BI DiI inh = inhibitors of SR-BI mediated HDL lipid uptake, primary screen, ldlA[mSR-BI] cells, fluorescence, single point. Scavenger receptor class B member 1 (Mus musculus), Q61009. 0.96% of 320,000 active. inhibition, % at 12.5 µM. ldlA[mSR-BI] CHO cells, DiI-HDL uptake fluorescence, 3 h;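 active = mean replicate inhibition of at least 70% and a set share of replicates each scoring 70 or more; inconclusive = meets just one of the two criteria; inactive = fails both criteria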
# Target sequence (Q61009 whole entry, looked up): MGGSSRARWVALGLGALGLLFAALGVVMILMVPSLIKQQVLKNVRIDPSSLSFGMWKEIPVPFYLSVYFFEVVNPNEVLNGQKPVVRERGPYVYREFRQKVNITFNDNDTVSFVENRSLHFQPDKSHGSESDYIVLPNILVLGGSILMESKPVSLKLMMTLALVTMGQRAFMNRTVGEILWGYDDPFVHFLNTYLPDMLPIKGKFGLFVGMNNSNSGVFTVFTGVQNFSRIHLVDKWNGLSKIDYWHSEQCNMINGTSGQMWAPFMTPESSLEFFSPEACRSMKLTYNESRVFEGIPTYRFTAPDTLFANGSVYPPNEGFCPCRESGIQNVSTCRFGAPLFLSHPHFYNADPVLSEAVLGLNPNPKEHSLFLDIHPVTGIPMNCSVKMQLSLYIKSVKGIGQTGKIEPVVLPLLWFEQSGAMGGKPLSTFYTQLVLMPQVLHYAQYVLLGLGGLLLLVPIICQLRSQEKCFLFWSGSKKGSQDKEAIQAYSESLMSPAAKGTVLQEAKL
# SMARCA2 act conf = SMARCA2 (BRM) function activators, confirmation, cell-based, luminescence, triplicate | shares compounds with SMARCA2 activ | MG213 cells, MMTV-luciferase with dexamethasone, overnight; MG213 cells expressing E1A, Rb sequestered; DMSO wells 0%, reference activator 100% | activation, % at 9.1 µM | 30% of 3,500 active;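 active = activation above its plate's cutoff, the mean activation of tested wells plus 3 SD, cut at about 7.9% in these data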
# VP16 Luc act = GAL4-VP16 luciferase reporter activation, counter-screen for SMARCA2 (BRM) activator project, cell-based, pG5luc, luminescence, high throughput; activation, % at 9.1 µM; 41% of 3,500 active; shares compounds with SMARCA2 activ; HEK293 GAL4-VP16 pG5luc reporter; scaled: DMSO wells 0%, SAHA wells 100%;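 active = activation above the solvent-only control well mean plus 3 SD, averaged across control plates, cut at about 5.2% in these data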
# Numbers stand for hits; i = inactive; ? = inconclusive; nt = no result shown.
SMILES,SR-BI uptake up,H9c2 TAG inh,SMARCA2 activ,Vif inh,SR-BI DiI inh,SMARCA2 act conf,VP16 Luc act
CCC(=O)Nc1cc(-c2cc3ccccc3oc2=O)ccc1OC,i,i,9.3,i,i,11,9.6
COc1ccc(C=CC(=O)c2c(N)n(C)c(=O)n(C)c2=O)cc1,nt,nt,i,nt,nt,nt,nt
COc1c(C(=O)Nc2nccs2)ccc2ccccc12,i,nt,10,i,i,10,11
O=C(CSc1nnc(-c2ccc(O)cc2)o1)Nc1ccccc1,i,nt,8.6,i,i,11,8.1
N#CC1(NC(=O)COC(=O)/C=C/c2ccc3ccccc3n2)CCCCC1,i,i,9.4,i,i,8.3,i
CC(=O)Nc1ccc(NC(=O)C(C)OC(=O)/C(C#N)=C/c2ccc(N(C)C)cc2)cc1 (stereo not given),i,i,8.0,124,i,8.7,7.3
O=C1NCCCC1C(=O)N/N=C/c1cccc(O)c1 (stereo not given),i,i,i,i,i,nt,nt
C/C(=N/NC(=O)c1ccco1)c1ccc(NC(=O)c2ccc(Br)o2)cc1,i,i,9.5,i,i,i,9.7
O=C(CNC(=O)c1ccccc1Cl)c1ccccc1,i,nt,i,i,i,nt,nt
COc1cc(OC)c(-c2nn3c(C4CCCCC4)nnc3s2)cc1OC,i,nt,8.3,i,i,i,i
COc1ccc(C(=O)OCC(=O)Nc2ccccc2)cc1[N+](=O)[O-],i,i,i,i,i,nt,nt
CCOc1ccccc1CNC(=O)c1ccccc1NC(=O)C1=CSCCO1,i,nt,i,i,i,nt,nt
COCC1CCCCN1Cc1cn[nH]c1-c1ccc2cc(OC)ccc2c1 (stereo not given),i,nt,11,i,i,i,i
Cc1cc(C)cc(N(CC(=O)NC2CCC(C)CC2)S(=O)(=O)c2ccc([N+](=O)[O-])cc2)c1 (stereo not given),nt,nt,i,nt,nt,nt,nt
O=C(/C=C/c1ccc(Cl)cc1)N1CCN(c2ccc([N+](=O)[O-])c(N3CCOCC3)c2)CC1,i,nt,i,i,i,nt,nt
Nc1nccc(/C=C/c2c(F)cccc2Cl)n1,i,i,i,i,i,nt,nt
C=CCNc1cccc2c1S(=O)(=O)N[C@H](C)CO2,nt,nt,i,nt,nt,nt,nt
O=C(CCCCCN1C(=O)C2C3C=CC(C3)C2C1=O)Nc1cc(F)cc(F)c1 (stereo not given),nt,nt,i,nt,nt,nt,nt
N#Cc1cc2c(nc1SCC(=O)Nc1nccs1)CCCCC2,i,nt,i,i,i,nt,nt
Cc1ccc(NC(=O)c2ccc(C)cc2)cc1,i,i,i,i,i,nt,nt
COC(=O)[C@]12C[C@H](CC(=O)NCC34CC5CC(CC(C5)C3)C4)C(=O)N(CCC3=CCCCC3)C1=C[C@H](COCc1ccccc1)O[C@@H]2C,nt,nt,i,nt,nt,nt,nt
COc1ccc(-c2nc(-c3ccc(O)cc3O)cs2)cc1OC,i,i,8.8,i,91,18,12
CCN(CC)c1ccc(N=Cc2ccc(N(CC)CC)cc2O)cc1,i,nt,i,i,i,nt,nt
Cc1ccccc1-c1ccc2c(c1)[C@@H]1C[C@H](N(C)CC3CCCCC3)[C@H]([C@H](C)O)CN1CC2,nt,nt,i,nt,nt,nt,nt
Fc1cccc(-c2cc3nc4c(c(N5CCOCC5)n3n2)CCCC4)c1,i,nt,9.4,i,72,i,i
SMILES,SR-BI uptake up,H9c2 TAG inh,SMARCA2 activ,Vif inh,SR-BI DiI inh,SMARCA2 act conf,VP16 Luc act
CCOc1cc(C(=O)NCC(C)CN(C)C)cc(OCC)c1OCC (stereo not given),i,nt,i,?,i,nt,nt
Cc1ccc(NC(=O)N2CCCCCC2)c(C)c1,nt,nt,9.6,i,i,i,i
COc1ccc(NC(=O)N(C)[C@H]2C[C@H]3c4[nH]c5c(-c6ccccc6)cccc5c4CCN3C(=O)[C@H]2[C@H](C)O)cc1,nt,nt,i,nt,nt,nt,nt
CC(=O)c1ccc(NC(=O)c2ccn[nH]2)cc1,i,nt,8.2,i,i,8.0,8.0
CCOc1ccc(Nc2nc(N)c([N+](=O)[O-])c(N3CCN(CC)CC3)n2)cc1,i,nt,12,i,i,i,i
CSc1ccccc1OCc1cc(C(=O)N2CCSCC2)no1,i,i,13.1,i,i,9.6,10.4
OCC1OC(n2ccc3c(SCc4ccccc4)ncnc32)C(O)C1O (stereo not given),i,i,9.4,i,i,i,9.6
Clc1cccc(-c2nc3ccc(Cl)cn3c2Cc2ccccc2)c1,nt,nt,8.2,nt,nt,i,i
O=C(CNC(=O)c1ccccc1F)c1ccccc1,i,nt,10.4,i,i,i,9.6
C=CCOc1ccc2oc(=O)cc(C)c2c1,i,nt,10.0,i,i,i,i
COc1cc(OC)nc(C(NC(=O)C2CCN(Cc3c[nH]c4ccccc34)CC2)c2ccc(Cl)cc2)n1 (stereo not given),nt,i,12,i,nt,i,i
Cc1ccc(C(=O)N/N=c2\sc3ccccc3n2C)cc1,i,nt,i,i,i,nt,nt
C[C@@H]1Cn2cnc(C(=O)N3CCN(C(=O)OC(C)(C)C)CC3)c2C(=O)N1,nt,nt,i,nt,nt,nt,nt
Cc1ccc(C(C)C)c(OCc2nn(CC(=O)c3ccc(OC(F)F)cc3)c3[n+]2CCCCC3)c1,i,i,nt,i,i,nt,nt
COc1ccc(-c2cc(=O)n(CCC#N)[nH]2)cc1,i,nt,13,i,i,i,i
CC(C)(O)c1cc2ccc(C#Cc3ccsc3)cc2c(=O)o1,i,i,i,i,i,nt,nt
O=C(O)Cn1cc(/C=c2/sc3nc4ccccc4n3c2=O)c2ccccc21,i,nt,10,i,i,i,8.8
Clc1cccc(-c2cccc3nccn23)c1,nt,i,i,i,nt,nt,nt
COc1cc(NC(=O)COc2cccc(OC)c2)cc(OC)c1,i,nt,i,i,i,nt,nt
O=C(CNC(=O)c1ccccc1F)NCCc1ccc(Cl)cc1Cl,nt,nt,9.5,i,nt,i,i
O=c1[nH]c(/C=C/c2ccccc2Cl)nc2ccccc12,i,nt,8.6,i,i,13,9.1
Cc1ccc(N=Nc2[nH]c3ccccc3c2O)cc1,i,nt,9.1,i,i,14,i
Nc1ncnc2c1ncn2C1OC(CO)C(O)C1O (stereo not given),i,i,8.6,i,i,i,i
COc1cccc(CNS(=O)(=O)c2c(C(=O)N3CCCCCC3)c(C)n(C)c2C)c1,i,nt,9.8,i,i,i,i
Cc1csc(C)[n+]1CC(=O)c1ccccc1,i,i,i,i,i,nt,nt
COC(=O)[C@H](Cc1ccccc1)NC(=O)[C@H]1C[C@@]2(N3CCCC3)c3ccccc3N(C(=O)OC(C)(C)C)[C@H]2N1C(=O)OC(C)(C)C,nt,nt,i,nt,nt,nt,nt
Nc1[nH]c(C(=O)c2ccc(Br)cc2)c(-c2ccccn2)c1C(=O)NCCc1c[nH]c2ccccc12,nt,nt,i,nt,nt,nt,nt
CCCCc1ccc(NC(=S)N2CCN(C(=O)c3ccco3)CC2)cc1,i,i,i,i,i,nt,nt
C=CCN1C(=O)c2n[nH]c(C(C)C)c2C1c1ccc2c(c1)OCO2 (stereo not given),nt,nt,i,nt,nt,nt,nt
